# hIAP activ = human IAP activation. purified human IAP, CDP-Star luminescence, 30 min; stronger effect = higher value; 1 = vehicle-only enzyme, 0 = enzyme-free background. AID 2524. P09923. activation factor at 10 µM. actives 0.16% (n = 330,000);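 active means activation factor of the enzyme at least 2-fold when tested at 20 µM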
# Target sequence (P09923 whole entry, looked up): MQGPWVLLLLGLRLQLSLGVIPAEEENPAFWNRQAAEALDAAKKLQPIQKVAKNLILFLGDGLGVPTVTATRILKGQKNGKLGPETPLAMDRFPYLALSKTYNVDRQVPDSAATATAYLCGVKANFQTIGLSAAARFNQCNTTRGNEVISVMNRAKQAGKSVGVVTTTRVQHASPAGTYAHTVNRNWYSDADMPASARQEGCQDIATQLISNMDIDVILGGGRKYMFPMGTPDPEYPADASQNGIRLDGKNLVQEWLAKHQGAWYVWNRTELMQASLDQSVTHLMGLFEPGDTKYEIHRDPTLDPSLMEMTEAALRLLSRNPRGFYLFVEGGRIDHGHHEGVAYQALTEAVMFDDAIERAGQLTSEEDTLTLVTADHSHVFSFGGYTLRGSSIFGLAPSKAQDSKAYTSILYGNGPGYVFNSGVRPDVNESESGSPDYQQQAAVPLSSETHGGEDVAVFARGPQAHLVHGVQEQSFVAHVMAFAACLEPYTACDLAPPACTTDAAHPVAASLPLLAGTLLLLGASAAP
# hIAP inh = blocks human intestinal alkaline phosphatase. P09923. purified IAP, CDP-Star luminescence, 30 min. inhibition, % at 10 µM. actives 0.12% (n = 330,000);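 active means inhibition reaching a set limit with compound at 10 µM in the primary screen, cut at about 35% in these data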;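 further: plate controls were DMSO wells with enzyme for no effect and no-enzyme buffer wells for full effect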
# bIAP inh = blocks bovine intestinal alkaline phosphatase activity; purified bovine IAP, CDP-star luminescence, 30 min; inhibition, % at 20 µM; 190,000 tested, under 10 active;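 active means over 50% inhibition of intestinal alkaline phosphatase at 20 µM in the single-dose screen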
#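 System: purified bovine intestinal alkaline phosphatase (IAP) enzyme; Input: IAP diluted 1/65,000,000 in the well; Measured by: CDP-star luminescence signal; Compound dosing: 20 µM single dose; Incubation: 30 min reaction at room temperature.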
# mIAP activ = increases mouse intestinal alkaline phosphatase activity. muIAP, CDP-Star luminescence, 30 min; stronger effect = higher value; 1 = vehicle-only enzyme signal, 0 = enzyme-free wells. activation factor at 10 µM. actives 0.24% (n = 330,000);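 active means activation factor of at least 2 at 20 µM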
#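 Assay system: mouse IAP enzyme; reagent: chemiluminescent substrate CDP-Star; dosing: test compounds delivered from DMSO solution; schedule: 30 min at room temperature; measured by: luminescence from enzymatic CDP-Star hydrolysis; controls: DMSO-only wells and no-enzyme negative control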
# mIAP block = mouse IAP inhibition | purified mouse IAP, CDP-Star luminescence, 30 min | inhibition, % at 10 µM | actives 0.2% (n = 330,000);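 active means inhibition of at least 40% at 10 µM in the primary screen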;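 further: plate controls were DMSO with enzyme for no effect and no enzyme wells for full effect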
# bIAP activator = increases bovine intestinal alkaline phosphatase activity. purified bovine IAP, CDP-star luminescence, 30 min; stronger effect = higher value; fold of DMSO-control signal, blank-subtracted. activation factor at 20 µM. actives 0.17% (n = 200,000). AID 1016;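 active means activation factor of 2 or more at 20 µM, a signal rise over negative controls twice the positive control's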
# mIAP inh conf = mouse IAP inhibition confirmation; shares compounds with mIAP block; purified mouse IAP, CDP-Star luminescence, 30 min; inhibition, % at 10 µM; actives 4.7% (n = 11,000); AID 434971;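 active means inhibition of at least 40% at 10 µM in either of the two replicates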;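 further: plate controls were DMSO wells with enzyme for no effect and buffer wells lacking enzyme for full effect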
# Starred values were filed as active, the others as inactive; i = inactive; . = not tested or not shown. Rows were chosen to be rich in hits. Some 0.72% of all compounds tested hit in one or more screens of this group.
SMILES,hIAP activ,hIAP inh,bIAP inh,mIAP activ,mIAP block,bIAP activator,mIAP inh conf
CC(=O)Nc1ccc(S(=O)(=O)Nc2nc3ccccc3nc2Nc2ccc(C(=O)O)c(O)c2)cc1,0.99,0,.,0.58,42*,.,50*
CCCc1nnc(NC(=O)C2CC(=O)N(C3CCCC3)C2)s1 (stereo unspecified),0.89,11,.,0.92,8,.,.
C=CCn1cc(CN2CCC(C(=O)Nc3ccc(Oc4cccnc4)cc3)CC2)c(C)n1,0.97,3,.,0.91,9,.,.
COc1cc(/C=C/[N+](=O)[O-])ccc1OC(=O)c1cc2ccccc2oc1=O,1.2,-16,.,0.42,58*,.,49*
C=CCc1cc(Cl)ccc1OC(=O)Nc1cccc(Cl)c1,1.1,-9,.,3*,-202,.,-105
CCc1ccccc1NC(=O)NC1CC2CCC(C1)N2Cc1cccs1 (stereo unspecified),1,-4,-17,1.2,-22,1.2,.
C#CCOCCOCCOCCNc1nc(N2CCN(C(=O)CCCCCCCCCCNC(=O)Cn3cc(C[C@@H](C)O)nn3)CC2)nc(N2CCN(C(=O)CCCCCCCCCCNC(=O)[C@H](CCCCN)n3cc(CCCC(=O)O)nn3)CC2)n1,1.1,-8,.,1.1,-9,.,.
Fc1ccc(CNC(=S)NCc2ccccc2)cc1,1.1,-11,.,1.3,-26,.,.
CN(CCO)c1ccc(C=NNc2ccc([N+](=O)[O-])cc2S(=O)(=O)Nc2ccccc2C(=O)O)cc1,0.97,2,.,0.54,46*,.,46*
OCc1ccccc1SSc1ccccc1CO,0.97,3,.,0.98,2,.,.
Cc1ccccc1NC(=S)NC(NC(=O)c1ccccc1C)C(Cl)(Cl)Cl (stereo unspecified),1.3,-31,4,2*,-105,1,-107
CC(C)CC(=O)NC(NC(=S)Nc1sc2c(c1C#N)CCCC2)C(Cl)(Cl)Cl (stereo unspecified),0.93,7,46,0.59,41*,0.5,41*
NC(=O)CC1Nc2cccc3cccc(c23)NC1=O (stereo unspecified),1.2,-17,5,0.59,41*,0.9,50*
O=C(NC[C@@H]1CC[C@@H](Cc2ccc(-c3ccccc3)cc2)O1)Nc1ccc(Br)cc1,.,.,.,4.2*,-325,.,-310
CC(C)CCC(CC(C)O)C(=O)NNC(=S)Nc1ccccc1 (stereo unspecified),1.4,-40,.,0.86,14,.,.
CCc1nn(CC(=O)NC2CCN(Cc3ccccc3)CC2)c(=O)c2cc3cc(F)ccc3n12,0.88,12,.,1,-1,.,.
COc1ccccc1CNC(=O)c1cccnc1,1.1,-8,.,0.93,7,.,.
O=C(CNS(=O)(=O)c1ccc([N+](=O)[O-])cc1)N/N=C/c1ccc(O)cc1O,1.9,-85,.,0.6,40*,.,42*
Cc1ccc(CNC(=O)c2cc(-c3ccccc3)nn2Cc2cc(C)no2)cc1,1,0,.,2.2*,-122,.,-126
CCCCOc1ccccc1C(=O)N(Cc1ccc(C)o1)C1CCS(=O)(=O)C1 (stereo unspecified),1.4,-43,.,1,0,.,.
Cc1ccc(OCCNS(=O)(=O)c2ccc(N3CCCC3=O)cc2)cc1C,1.1,-8,-2,0.93,8,1,.
CSc1ccc(CN2CCC(n3nccc3NC(=O)CCCc3ccccc3)CC2)cc1,1.8,-84,.,2.7*,-171,.,-126
O=C(/C=C/c1cc(Br)ccc1O)c1ccco1,0.91,9,.,0.97,3,.,.
CC(=O)c1sc(C(=O)O)c(-c2ccco2)c1-c1ccco1,0.96,4,.,0.45,55*,.,64*
C#CCOCCOCCOCCNc1nc(N2CCN(C(=O)CCCCCCCCCCNC(=O)[C@H]([C@@H](C)CC)n3cc(CCCCCN)nn3)CC2)nc(N2CCN(C(=O)CCCCCCCCCCNC(=O)[C@H](CO)n3cc(CCCCCN)nn3)CC2)n1,0.97,3,.,2.1*,-110,.,-151
SMILES,hIAP activ,hIAP inh,bIAP inh,mIAP activ,mIAP block,bIAP activator,mIAP inh conf
N#C/C(=C\c1ccccc1)C(=O)Nc1nncs1,0.94,6,.,0.92,8,.,.
Cc1cc(C)c(S(=O)(=O)NCC(=O)NCc2ccco2)c(C)c1,1.1,-9,0,1.1,-7,1,.
Cc1nccn1Cc1ccccc1,1.2,-22,.,1,-3,.,.
CCOC(=O)c1ccc(N2CCN(c3ccccc3F)CC2)c(NC(=O)Nc2ccccc2)c1,1.4,-42,3,6.6*,i,1,-214
Cc1cccc(NC(=S)NC2CCSc3ccccc32)c1 (stereo unspecified),1,-1,.,4.3*,-329,.,-242
CCCn1c(N)c(N(CCOC)C(=O)CCC2CCCCC2)c(=O)[nH]c1=O,0.98,2,.,1,-4,.,.
Cc1ccc(N(C)S(=O)(=O)c2cccc(C(=O)Oc3ccc4c(C)cc(=O)oc4c3)c2)cc1,0.93,8,-1,0.87,13,1,.
Cc1ccc(C2(O)C(=O)c3ccccc3C2=O)c(O)c1C,1,-1,.,1,-4,.,.
C/C(=N\NC(=O)c1cccc(S(=O)(=O)N2CCCC2)c1)c1ccc(C)cc1,1.1,-9,.,0.9,10,.,.
COc1ccc(C2=NOC(Cn3nc(-c4ccccc4)cc3C(=O)NCc3cccc(Br)c3)C2)cc1 (stereo unspecified),1.1,-10,.,3.8*,-276,.,-112
COc1ccc(NC(=O)NC2(C)CCS(=O)(=O)C2)cc1 (stereo unspecified),1,-2,.,1.1,-8,.,.
C[C@@H]1CN([C@@H](C)CO)C(=O)c2cccc(NC(=O)Nc3ccc(F)cc3)c2O[C@@H]1CN(C)Cc1ccc(Oc2ccccc2)cc1,0.85,15,.,4.3*,-333,.,-117
CN(C(=O)Cn1cnc2sccc2c1=O)C1CCCCC1,1,-5,.,1,-1,.,.
CCc1cc(Cn2nc(-c3ccccc3)cc2C(=O)NCc2ccccc2OC)on1,0.97,2,.,2.6*,-159,.,-99
CC(=O)n1cc(N(C(=O)CCl)c2ccc([N+](=O)[O-])cc2)c2ccccc21,1.1,-12,.,0.95,5,.,.
C#CCOCCOCCOCCNc1nc(N2CCN(C(=O)CCCCCCCCCCNC(=O)[C@H](CO)n3cc(CCCSC)nn3)CC2)nc(N2CCN(C(=O)CCCCCCCCCCNC(=O)[C@H](CCCN=C(N)N)n3cc(C[C@@H](C)CC)nn3)CC2)n1,1.4,-37,.,2.6*,-161,.,-498
COc1ccc(N=C2SC(C(N)=O)CC(=O)N2CCc2ccc(OC)c(OC)c2)cc1 (stereo unspecified),1.2,-18,6,0.56,44*,0.9,50*
S=C(Nc1ccccc1Oc1ccccc1)NC1CCCC1,1.1,-5,-1,1.4,-43,1,.

# Screening data as filed in PubChem.
